ChEMBL document CHEMBL4665656, “Toxicity, bioactivity, release of HS in vivo and pharmaco-kinetics of HS-donors with thiophosphamide structure” (Eur J Med Chem, 2019)
Active and inactive are the calls of the source. The rule behind the calls is not given here.

What was measured:
[1] = Induction of H2S generation assessed as half life at 150 uM incubated at 37 degC and pH 7.4 by fluorescence spectrophotometry; type: functional
Outline: (§1)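 Donor at 150 µM final, mixed with 200 µM sulfonyl-azide fluorescent probe in buffer/acetonitrile (1:9) at set pH. Cuvette held in a water bath at 22 °C or 37 °C, with fluorescence read three times at intervals. H2S was quantified from a Na2S standard curve (0–200 µM, probe 200 µM).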

[2] = Cytotoxicity against mouse RAW264.7 cells assessed as cell viability at 20 to 100 microM after 24 hrs by MTT assay; type: cell-based; conditions: dose 20-100 µM, read-out: Activity
Outline: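 RAW264.7 macrophages in high-glucose DMEM with 10% heat-inactivated FBS, 37 °C, 5% CO2. LPS 1 µg/mL with or without compound (20 and 100 µM) for 24 h. Then MTT 4 h, formazan dissolved in DMSO, A570, expressed as % of control.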

[3] = Induction of H2S generation assessed as half life at 150 uM incubated at 37 degC and pH 1.2 by fluorescence spectrophotometry; type: functional; outline: as §1
[4] = Induction of H2S generation assessed as Cmax Induction of H2S generation assessed as Cmax at 150 uM incubated at 37 degC and pH 7.4 by fluorescence spectrophotometry; type: functional; outline: as §1
[5] = Induction of H2S generation assessed as Cmax at 150 uM incubated at 37 degC and pH 5 by fluorescence spectrophotometry; type: functional; outline: as §1
[6] = Drug metabolism in Wistar rat kidney homogenate assessed as metabolite formation incubated for 36 hrs by LC-MS; type: ADME, tissue-based; conditions: tissue homogenate
[7] = Drug metabolism in Wistar rat heart homogenate assessed as metabolite formation incubated for 36 hrs by LC-MS; type: ADME, tissue-based; conditions: tissue homogenate
[8] = Toxicity in Wistar rat assessed as congested central venous and hepatic sinuses and swollen hepatocytes at 0.01 mmol/kg, ip administered for 14 days; type: organism-based; conditions: in vivo, 336 h, time 14 day
Outline: (§2)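 Wistar rats (6/group) dosed ip daily for 14 days with compound in 10% DMSO; vehicle controls received 10% DMSO. Liver, kidney and spleen were fixed in 4% glutaraldehyde, sectioned, H-E stained and examined microscopically.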

[9] = Toxicity in Wistar rat assessed as large and inflamed nucleus in spleen at 0.01 mmol/kg, ip administered for 14 days; type: organism-based; conditions: in vivo, 336 h, time 14 day; outline: as §2
[10] = Retention time of compound in PBS by LC-MS analysis; type: physicochemical; conditions: buffer
Outline: (§3)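 Compound incubated in PBS pH 7.4 or in serum, sampled every 12 h over 36 h, and analysed by LC-MS for parent and product peaks.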

[11] = tested on: H9c2; experiment: Cardioprotective activity against H2O2- induced toxicity in rat H9c2 cells assessed as increase in survival rate at 50 uM incubated for 8 hrs co-treated with 400 uM H2O2 measured after 24 hrs by MTT assay relative to control; type: functional
Outline: (§4)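 H9c2 cardiomyocytes injured with H2O2 (50, 200 or 400 µM) for 8 h together with compound (10–100 µM). Survival rate measured against the H2O2 model group. Six independent experiments, mean ± sd.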

[12] = Retention time of compound in serum by LC-MS analysis; type: physicochemical, cell-free; outline: as §3
[13] = Solubility of compound in water; type: physicochemical; conditions: buffer
[14] = Toxicity in Wistar rat assessed as effect on platelet level at 0.01 mmol/kg, ip, administered daily for 14 days (reference value: 8.57 10^9/L); conditions: in vivo, 336 h, time 14 day
[15] = Toxicity in zebra fish assessed as decrease in hatching rate at <=20 uM measured after 120 hpf by microscopic analysis relative control; parameters: species or system Danio rerio; scale not given: the % may be the effect or the level left; conditions: zebrafish, 5 µM
[16] = Induction of H2S generation assessed as half life at 150 uM incubated at 37 degC and pH 5 by fluorescence spectrophotometry; type: functional; outline: as §1
[17] = Toxicity in zebrafish embryos assessed as embryo malformation rate at 1 to 20 uM measured after 96 hpf relative to control; parameters: species or system Danio rerio; conditions: in vivo
[18] = Induction of H2S generation assessed as Cmax Induction of H2S generation assessed as Cmax at 150 uM incubated at 37 degC and pH 8 by fluorescence spectrophotometry; type: functional; outline: as §1
[19] = tested on: HeLa; experiment: Cytotoxicity in human HeLa cells assessed as growth inhibition incubated for 24 hrs by MTT assay; type: functional, cell-based
Outline: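 Cells were grown in RPMI 1640 with 10% FBS at 37 °C and 10% CO2, seeded at 6×10^3 cells/well. Exposure was 24 h, with viability by MTT, in triplicate cultures. IC50 was reported as mean ± SD.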

[20] = tested on: H9c2; experiment: Cardioprotective activity against H2O2- induced toxicity in rat H9c2 cells assessed as increase in survival rate at 50 uM incubated for 8 hrs co-treated with 50 uM H2O2 measured after 24 hrs by MTT assay relative to control; type: functional; outline: as §4
[21] = Kinetic Solubility of compound; type: physicochemical
[22] = Toxicity in zebrafish embryos assessed as embryo malformation rate at 20 uM measured after 96 hpf relative to control; parameters: species or system Danio rerio; conditions: in vivo
[23] = tested on: RAW264.7; experiment: Anti-inflammatory activity in mouse RAW264.7 cells assessed as inhibition of LPS-induced TNFalpha production at 20 uM preincubated for 4 hr followed by LPS addition and measured after 24 hrs relative to control; type: functional, cell-based
Outline: (§5)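 RAW264.7 cells given LPS 1 µg/mL with compound for 24 h, then lysed in RIPA and centrifuged. Protein was set to 0.1 mg/mL by BCA and mouse cytokine levels measured by sandwich ELISA kit. Four parallel groups, mean ± SD.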

[24] = tested on: H9c2; experiment: Cardioprotective activity against H2O2- induced toxicity in rat H9c2 cells assessed as decrease in MDA level at 10 to 100 uM pretreated with H202 for 8 hrs followed by compound addition measured after 24 hrs; type: functional, cell-based; conditions: dose microM 10-100, time 8.0 hrs
[25] = tested on: RAW264.7; experiment: Anti-inflammatory activity in mouse RAW264.7 cells assessed as inhibition of LPS-induced IL-10 production at 20 uM preincubated for 4 hr followed by LPS addition and measured after 24 hrs; type: functional, cell-based; outline: as §5
[26] = tested on: H9c2; experiment: Cytoprotective activity against H2O2-induced toxicity in rat H9c2 cells assessed as increase in SOD level at 10 to 100 uM pretreated with H202 for 8 hrs followed by compound addition measured after 24 hrs; type: functional, cell-based; conditions: dose microM 10-100, time 8.0 hrs
[27] = tested on: RAW264.7; experiment: Anti-inflammatory activity in mouse RAW264.7 cells assessed as inhibition of LPS-induced NO production at 100 uM preincubated for 4 hr followed by LPS addition and measured after 24 hrs relative to control; type: functional
Outline: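 RAW264.7 cells exposed to LPS 1 µg/mL with compound (20 and 100 µM) for 24 h. Nitrite in medium measured by Griess reagent, […], against a sodium nitrite standard curve (0–100 µM). Four parallel groups, mean ± SD.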

Compound	T1/2 [1] [min]	viability at 24 h [2] [%]	T1/2 [3] [min]	Cmax [4] [µM]	Cmax [5] [µM]	Activity [8]	Activity [9]	Retention_time [12] [min]	Activity [14]	Activity [15] [%]	T1/2 [16] [min]	Cmax [18] [µM]	IC50 [19] [µM]	Activity [20] [%]	other results
S=P1(c2ccccc2)NCCCO1 (stereo unspecified)	35.7	70	35.4	26.5	35.8	Toxic	Toxic	9.647	628 10^9/L	50	36.6	35.1	826	17.1	Drug metabolism [6]: Metabolite_Detected; Drug metabolism [7]: Metabolite_Detected; Retention_time [10]: 9.649 min; Activity [11]: 5.1%; solubility [13]: Insoluble; Activity [17]: 2%; Kinetic_solubility [21]: Soluble
O=C([O-])[C@H](Cc1cc2ccccc2[nH]1)NP([O-])(=S)c1ccccc1.[Li+].[Li+] (stereo partly specified)	3.07	70	1.51	124	124	Toxic	Toxic	8.06	530 10^9/L	50	2.9	124	712	25.5	Activity [22]: 5%; Activity [23]: Active; Activity [24]: Active; Activity [25]: Active; Activity [26]: Active; inhibition at 100 µM [27]: 50%
